ChEMBL document CHEMBL3739331, “Synthesis and Bioactivities of Kanamycin B-Derived Cationic Amphiphiles” (J Med Chem, 2015)
In brackets after ≈: the same amount, converted by molar mass. Activity calls are given as the source filed them. The calls are words filed in the database; no cut-off is given here.

How the values were obtained:
[1] = Hemolytic activity against mouse RBC at 7.8 ug/ml after 60 mins; format: ADME, cell-based, Erythrocyte; settings: red blood cells, read-out: Activity
[2] = Hemolytic activity against mouse RBC at 62.5 ug/ml after 60 mins; format: ADME, cell-based, Erythrocyte; settings: red blood cells, read-out: Activity
[3] = Hemolytic activity against mouse RBC at 100 to 500 ug/ml after 60 mins; format: ADME, cell-based; settings: erythrocyte, 1 h
Klebsiella pneumoniae = experiment: Antibacterial activity against Klebsiella pneumoniae ATCC 27736 by microdilution method; format: functional
Summary of the method: (§1)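 Broth microdilution MIC against the named bacterial strain, reported in μg/mL; each determination run at least in duplicate.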

[4] = Activity of AAC(3)-4 (unknown origin) assessed as compound acetylation activity by Ellman's method
Bacillus subtilis = experiment: Antibacterial activity against Bacillus subtilis 168 by microdilution method; format: functional; settings: subsp. subtilis str. 168; summary of the method: as §1
Staphylococcus aureus [5] = experiment: Antibacterial activity against methicillin-resistant Staphylococcus aureus by microdilution method; format: functional
Summary of the method: (§2)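 Broth microdilution MIC, in μg/mL, against a panel of Gram-positive and Gram-negative strains. Run at least in duplicate.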

[6] = test system: Mycolicibacterium smegmatis; experiment: Antibacterial activity against Mycobacterium smegmatis MC2 155 by microdilution method; format: functional; settings: str. MC2 155; summary of the method: as §2
Staphylococcus aureus [7] = experiment: Antibacterial activity against Staphylococcus aureus ATCC 29213 by microdilution method; format: functional; summary of the method: as §1
Staphylococcus aureus [8] = experiment: Antibacterial activity against Staphylococcus aureus NRS382 (USA 100) by microdilution method; format: functional; summary of the method: as §1
Staphylococcus aureus [9] = experiment: Antibacterial activity against Staphylococcus aureus NRS383 (USA 200) by microdilution method; format: functional; summary of the method: as §1
Staphylococcus aureus [10] = experiment: Antibacterial activity against Staphylococcus aureus NRS385 (USA 300) by microdilution method; format: functional; summary of the method: as §2
Staphylococcus aureus [11] = experiment: Antibacterial activity against Staphylococcus aureus NRS22 (USA 600) by microdilution method; format: functional; summary of the method: as §1
[12] = test system: Staphylococcus epidermidis; experiment: Antibacterial activity against Staphylococcus epidermidis ATCC 12228 by microdilution method; format: functional; summary of the method: as §1
Enterococcus = experiment: Antibacterial activity against vancomycin-resistant Enterococcus by microdilution method; format: functional; summary of the method: as §2
Acinetobacter baumannii = experiment: Antibacterial activity against Acinetobacter baumannii ATCC 19606 by microdilution method; format: functional; summary of the method: as §1
Enterobacter cloacae = experiment: Antibacterial activity against Enterobacter cloacae ATCC 13047 by microdilution method; format: functional; summary of the method: as §1
Escherichia coli = experiment: Antibacterial activity against Escherichia coli MC1061 by microdilution method; format: functional; summary of the method: as §2
Pseudomonas aeruginosa = experiment: Antibacterial activity against Pseudomonas aeruginosa ATCC 27853 by microdilution method; format: functional; summary of the method: as §1
Salmonella enterica = experiment: Antibacterial activity against Salmonella enterica ATCC 14028 by microdilution method; format: functional; summary of the method: as §1
[13] = test system: Bacillus subtilis subsp. subtilis str. 168; experiment: Activity of Bacillus subtilis 168 APH(2'')-1a assessed as compound phosphorylation activity by Ellman's method
[14] = Activity of AAC(6')-1e/APH(2'')-1a (unknown origin) assessed as compound acetylation activity by Ellman's method
Serratia marcescens = experiment: Activity of Serratia marcescens AAC(6')-2d assessed as compound acetylation activity by Ellman's method
[15] = test system: Mycobacterium tuberculosis; experiment: Activity of Mycobacterium tuberculosis AAC(2')-1c assessed as compound acetylation activity by Ellman's method
[16] = test system: Mycobacterium tuberculosis; experiment: Activity of Mycobacterium tuberculosis Eis assessed as compound acetylation activity by Ellman's method
Candida albicans [17] = experiment: Antifungal activity against azole-resistant Candida albicans ATCC 10231 after 48 hrs by microbroth dilution method; format: functional; settings: ATCC 10231, 48 h
Summary of the method: (§3)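 Yeast MIC by broth microdilution, run in duplicate. The aminoglycoside compounds are read as MIC-0 (complete inhibition). Azoles are read as MIC-2 (50% inhibition).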

Candida albicans [18] = experiment: Antifungal activity against azole-resistant Candida albicans ATCC 64124 after 48 hrs by microbroth dilution method; format: functional; settings: ATCC 64124, 48 h; summary of the method: as §3
Candida albicans [19] = experiment: Antifungal activity against azole-susceptible Candida albicans ATCC MYA-2876 after 48 hrs by microbroth dilution method; format: functional; settings: ATCC MYA-2876, 48 h; summary of the method: as §3
Candida albicans [20] = experiment: Antifungal activity against azole-resistant Candida albicans ATCC 90819 after 48 hrs by microbroth dilution method; format: functional; settings: ATCC 90819, 48 h; summary of the method: as §3
Candida albicans [21] = experiment: Antifungal activity against azole-susceptible Candida albicans ATCC MYA-2310 after 48 hrs by microbroth dilution method; format: functional; settings: ATCC MYA-2310, 48 h; summary of the method: as §3
Candida albicans [22] = experiment: Antifungal activity against azole-resistant Candida albicans MYA-1237 after 48 hrs by microbroth dilution method; format: functional; settings: MYA-1237, 48 h; summary of the method: as §3
Candida albicans [23] = experiment: Antifungal activity against azole-resistant Candida albicans MYA-1003 after 48 hrs by microbroth dilution method; format: functional; settings: MYA-1003, 48 h; summary of the method: as §3
Aspergillus nidulans = experiment: Antifungal activity against Aspergillus nidulans ATCC 38163 after 48 hrs by microbroth dilution method; format: functional; settings: ATCC 38163, 48 h
Summary of the method: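 Filamentous fungus MIC by broth microdilution, run in duplicate. All compounds are read as MIC-0 (complete inhibition).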

Question: With `CCCCCCCCCCCCCCCCSC[C@@H]1O[C@@H](O[C@@H]2[C@@H](O)[C@H](O[C@@H]3O[C@@H](CN)[C@H](O)[C@@H](O)[C@@H]3N)[C@@H](N)C[C@H]2N)[C@@H](O)[C@H](N)[C@H]1O` (stereo in doubt) as the compound, how does the hemolysis at 1 h, 7.8 ug/ml [1] read?
Answer: The hemolysis at 1 h, 7.8 ug/ml was 16%.

Question: What about the hemolysis at 1 h, 62.5 ug/ml [2] of the same compound?
Answer: Its hemolysis at 1 h, 62.5 ug/ml is 81%.

Question: And the Activity [3]?
Answer: Its Activity is “Toxic”.

Question: What about the MIC (Klebsiella pneumoniae) of the same compound?
Answer: Its MIC is over 128 µg/mL.

Question: What about the Activity [4] of the same compound?
Answer: Its Activity is “inactive”.

Question: What about the MIC (Bacillus subtilis) of the same compound?
Answer: The MIC was over 128 µg/mL.

Question: And the MIC (Staphylococcus aureus [5])?
Answer: The MIC was over 128 µg/mL.

Question: What about the MIC [6] of the same compound?
Answer: The MIC was 8 µg/mL (≈ 11 µM).

Question: And the MIC (Staphylococcus aureus [7])?
Answer: The MIC was over 128 µg/mL.

Question: What about the MIC (Staphylococcus aureus [8]) of the same compound?
Answer: Its MIC is 128 µg/mL (≈ 177 µM).

Question: And the MIC (Staphylococcus aureus [9])?
Answer: Its MIC is over 128 µg/mL.

Question: And the MIC (Staphylococcus aureus [10])?
Answer: Its MIC is over 128 µg/mL.

Question: And the MIC (Staphylococcus aureus [11])?
Answer: The MIC was 128 µg/mL (≈ 177 µM).

Question: What about the MIC [12] of the same compound?
Answer: The MIC was over 128 µg/mL.

Question: What about the MIC (Enterococcus) of the same compound?
Answer: Its MIC is 128 µg/mL (≈ 177 µM).

Question: And the MIC (Acinetobacter baumannii)?
Answer: Its MIC is over 128 µg/mL.

Question: And the MIC (Enterobacter cloacae)?
Answer: Its MIC is over 128 µg/mL.

Question: What about the MIC (Escherichia coli) of the same compound?
Answer: Its MIC is over 128 µg/mL.

Question: What about the MIC (Pseudomonas aeruginosa) of the same compound?
Answer: The MIC was over 128 µg/mL.

Question: And the MIC (Salmonella enterica)?
Answer: Its MIC is over 128 µg/mL.

Question: And the Activity [13]?
Answer: The Activity was “inactive”.

Question: What about the Activity [14] of the same compound?
Answer: The Activity was “inactive”.

Question: What about the Activity (Serratia marcescens) of the same compound?
Answer: The Activity was “inactive”.

Question: And the Activity [15]?
Answer: Its Activity is “inactive”.

Question: What about the Activity [16] of the same compound?
Answer: The Activity was “inactive”.

Question: And the MIC (Candida albicans [17])?
Answer: The MIC was 3.9 µg/mL (≈ 5.39 µM).

Question: And the MIC (Candida albicans [18])?
Answer: The MIC was 3.9 µg/mL (≈ 5.39 µM).

Question: And the MIC (Candida albicans [19])?
Answer: Its MIC is 3.9 µg/mL (≈ 5.39 µM).

Question: And the MIC (Candida albicans [20])?
Answer: The MIC was 3.9 µg/mL (≈ 5.39 µM).

Question: What about the MIC (Candida albicans [21]) of the same compound?
Answer: The MIC was 3.9 µg/mL (≈ 5.39 µM).

Question: And the MIC (Candida albicans [22])?
Answer: The MIC was 3.9 µg/mL (≈ 5.39 µM).

Question: What about the MIC (Candida albicans [23]) of the same compound?
Answer: The MIC was 3.9 µg/mL (≈ 5.39 µM).

Question: What about the MIC (Aspergillus nidulans) of the same compound?
Answer: Its MIC is 1.95 µg/mL (≈ 2.69 µM).
